Each structure is given as a SMILES string. Calls of active or inactive are those of the source. The calls are words filed in the database; no cut-off is given here.

The results in this text go back to ChEMBL document CHEMBL4765352, “Discovery of AdipoRon analogues as novel AMPK activators without inhibiting mitochondrial complex I” (Eur J Med Chem, 2020).

In series [1] the test system is C2C12. The experiment in a line: Activation of AMPK in mouse C2C12 cells assessed as increase in AMPK phosphorylation at Thr172 residue at 10 uM measured after 2 hrs by Western blot analysis. It counts as cell-based. The settings on record: filed as activator. The method in brief: (§1)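 C2C12 myoblasts differentiated in DMEM with 2% horse serum for 5-7 days until myotubes formed. Treated for 2 h, either at 10 μM or across a concentration range, or at 10 μM over a time course. RIPA lysates (~30 µg protein) blotted for p-AMPK/AMPK and p-ACC/ACC, detected by ECL. The p-AMPK/AMPK ratio is expressed as fold of the DMSO vehicle.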
(In general: Immunoblotting shows a protein as a band on a membrane.)

Series [2] in a line: Induction of cardiac hypertrophy in normal lean C57BL/6 mouse assessed as increase in cardiac glycogen level at 100 mg/kg, ig administered for 4 weeks by PAS staining based analysis. The settings on record: in vivo, po, 672 h. It counts as organism-based. The method in brief: (§2)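 Male C57BL/6 mice, 9 weeks old, dosed intragastrically daily for 4 weeks. After saline perfusion, organ weights and tibia length were recorded. Heart pieces were fixed in 4% paraformaldehyde, embedded in paraffin and stained with periodic acid-Schiff to show glycogen.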

Series [3] relates to HepG2. Put plainly: Activation of AMPK in human HepG2 cells assessed as increase in ACC phosphorylation at 1 to 20 uM measured after 2 to 12 hrs by Western blotting analysis. It counts as cell-based. Conditions: filed as activator, dose 1-20 µM, time 2-12 hrs. An outline of the steps:
(§3)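 HepG2 and HuH-7 cells in medium with 10% FBS and penicillin/streptomycin at 37 °C, 5% CO₂. Treated with a range of concentrations for 2 h, or with 10 μM over a time course. Cells lysed in RIPA buffer with protease/phosphatase inhibitors; ~30 µg protein per lane blotted for p-AMPK, AMPK, p-ACC, ACC, with GAPDH or β-actin as loading control. Detected by ECL.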

For series [4], the species on record is Mus musculus. Put plainly: Improvement in lipid homeostasis in db/db mouse assessed as effect on serum total cholesterol level. It counts as functional, organism-based.
Series [5] has as its system Mus musculus. Put plainly: Antihyperglycemic activity in db/db mouse assessed as reduction in fasting blood glucose level at 100 mg/kg, ig administered once daily for 2 to 6 weeks. It counts as functional, organism-based. The settings on record: time 2-6 weeks. The method in brief: (§4)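 db/db mice, 5 weeks old, grouped by matching baseline blood glucose and body weight. Dosed intragastrically once daily at 100 mg/kg in 0.5% methylcellulose; vehicle-treated db/db and db/m mice served as controls. Body weight and fasting blood glucose measured weekly. Serum ALT and AST measured after 10 weeks. Data given as mean ± SEM.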

The nature of series [6]: Induction of cardiac hypertrophy in normal lean C57BL/6 mouse at 100 mg/kg, ig administered for 4 weeks. It counts as organism-based. The settings on record: in vivo, po, 672 h. The method in brief: as §2
Series [7] relates to HepG2. The experiment in a line: Activation of AMPK in human HepG2 cells assessed as increase in AMPK phosphorylation at 1 to 20 uM measured after 2 to 12 hrs by Western blotting analysis. It counts as cell-based. Conditions: filed as activator, dose 1-20 µM, time 2-12 hrs. An outline of the steps:
as §3

The nature of series [8]: Metabolic stability in human liver microsomes assessed as half life preincubated for 5 mins followed by NADPH addition and measured up to 45 mins by LC/MS analysis. It counts as ADME, Microsome. Conditions: time 50 min. The method in brief:
(§5)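 Compound was preincubated with mouse (ICR/CD-1) or human liver microsomes in potassium phosphate buffer at 37 °C for 5 min, then NADPH was added to start the reaction. Samples were quenched with acetonitrile containing tolbutamide internal standard at 0, 5, 15, 30 and 45 min. Parent compound measured by LC/MS; ketanserin served as control.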

A short description of series [9]: Metabolic stability in human liver microsomes assessed as compound remaining preincubated for 5 mins followed by NADPH addition and measured up to 45 mins by LC/MS analysis. Conditions: time 50 min, read-out: Stabilty. It counts as ADME, Microsome. An outline of the steps: as §5
Background: Liver microsomes are a subcellular fraction often used to study metabolism.

The nature of series [10]: Inhibition of mitochondrial complex 1 in human HepG2 cells assessed as increase in AMP/ATP ratio at 10 uM. It counts as cell-based. The settings on record: hepg2, 10 µM. An outline of the steps: (§6)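 HepG2 cells treated with 10 μM or 0.5 μM compound, or DMSO. Cellular ADP:ATP and AMP:ATP ratios were measured. Three replicates, given as mean ± SD and compared by Student's t test.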

A short description of series [11]: Induction of cardiac hypertrophy in db/db mouse assessed as increase in cardiac glycogen accumulation at 100 mg/kg, ig administered for 10 weeks. It counts as organism-based. The settings on record: in vivo, po, 1680 h.
A short description of series [12]: Toxicity in db/db mouse assessed as effect on serum ALT level at 100 mg/kg, ig administered for 10 weeks. It counts as organism-based. Conditions: in vivo, po, 1680 h. An outline of the steps: as §4
Series [13] concerns C2C12. Put plainly: Activation of AMPK in mouse C2C12 cells assessed as increase in ACC phosphorylation at 10 uM by Western blotting analysis. The settings on record: filed as activator, time 0.5-24 hrs, TDE = time-dependent effect. It counts as cell-based. An outline of the steps: as §1
Series [14] is described as follows: Toxicity in C57BL/6 mouse assessed as change in heart weight/tibia length ratio at 50 to 200 mg/kg, ig administered for 4 weeks. The settings on record: in vivo, po, 672 h, dose 50-200 mg/kg. It counts as organism-based. The method in brief: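 Male C57BL/6 mice (6 per group) given 50, 100 or 200 mg/kg intragastrically daily for 4 weeks. Saline-perfused hearts were weighed and examined for gross morphology, with representative hearts chosen by similar body weight. Heart weight was expressed relative to body weight and to tibia length.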

A short description of series [15]: Metabolic stability in ICR/CD-1 mouse liver microsomes assessed as half life preincubated for 5 mins followed by NADPH addition and measured up to 45 mins by LC/MS analysis. It counts as ADME, Microsome. The settings on record: time 50 min. An outline of the steps: as §5
The nature of series [16]: Toxicity in db/db mouse assessed as effect on body weight at 100 mg/kg, ig administered for 10 weeks. It counts as organism-based. The settings on record: in vivo, po, 1680 h. The method in brief:
as §4

Series [17] deals with Mus musculus. Put plainly: Hypoglycemic activity in 6 hrs fasted normal lean C57BL/6 mouse assessed as reduction in blood glucose level at 100 mg/kg, ig pretreated for 2 hrs followed by glucose challenge and measured up to 90 mins post glucose challenge starting from 120 mins prior to […] by IPGTT. It counts as functional, organism-based. The settings on record: time 210.0 min. The method in brief: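 C57BL/6 mice (male, 8-10 weeks, n=6 per group) fasted 6 h, then given compound or vehicle intragastrically. Two hours later, 20% glucose was injected i.p. at 2 g/kg. Tail-vein glucose read by glucometer at -120, 0, 20, 40, 60 and 90 min, and net AUC calculated. Doses were 25, 50 and 100 mg/kg.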

A short description of series [18]: Inhibition of mitochondrial complex 1 in human HepG2 cells assessed as increase in ADP/ATP ratio at 10 uM. The settings on record: hepg2, 10 µM. It counts as cell-based. The method in brief:
as §6

Series [19] has as its system C2C12. The experiment in a line: Activation of AMPK in mouse C2C12 cells assessed as increase in AMPK phosphorylation in presence of CaMKKbeta inhibitor STO-609. It counts as cell-based. Conditions: filed as activator.
The test system of a further series is Huh-7. The experiment in a line: Activation of AMPK in human HuH-7 cells assessed as increase in ACC phosphorylation at 1 to 20 uM measured after 2 to 12 hrs by Western blotting analysis. Conditions: filed as activator, dose 1-20 µM, time 2-12 hrs. It counts as cell-based. An outline of the steps: as §3
Series [20] in a line: Metabolic stability in human liver microsomes assessed as intrinsic clearance preincubated for 5 mins followed by NADPH addition and measured up to 45 mins by LC/MS analysis. It counts as ADME, Microsome. Conditions: time 50 min, read-out: CLH. An outline of the steps:
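Compound and liver microsomes in preheated potassium phosphate buffer, held at 37 °C for 5 min. Reaction started with NADPH and stopped at 0, 5, 15, 30 and 45 min with acetonitrile containing tolbutamide internal standard. Samples centrifuged at 6000 rpm for 15 min, supernatant analysed by LC/MS. Ketanserin run as assay control. Performed by a contract lab.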

The nature of series [21]: Toxicity in db/db mouse assessed as effect on serum AST level at 100 mg/kg, ig administered for 10 weeks. It counts as organism-based. The settings on record: in vivo, po, 1680 h. The method in brief:
as §4

Consider `CC(C)(Oc1ccc(Cl)cc1)C(=O)Nc1ccc(OCc2ccc(C#N)cc2)cc1`, for which the outcome in the series with C2C12 [1], in the series on HepG2 [3], in the series with Mus musculus [5], in the series with HepG2 [7], with Mus musculus [17] and in the series with C2C12 [19] was Active. Also, the outcome with Huh-7 was Active. The Activity result in series [2] was “Non-Toxic”; in [6], “Non-Toxic”; in series [11], “Non-Toxic”; in series [12], “Non-Toxic”; in the series on C2C12 [13], “Tde”; in series [14] it was “Non-Toxic”. The Activity result in [16] and in series [21] was “Non-Toxic” throughout. The outcome in the series filed under Mus musculus [4] was inactive. Moreover, the half-life worked out at 1.62 h in [8] and 0.6 h in [15]. Besides, the remaining at 0.75 h in series [9] is 74%. The “inhibition (INH)” value in series [10] and in series [18] was “Not Active” throughout. Besides, the CLint scaled in series [20] was 18 mL/min/kg.

The half-life is how long it takes for the measured level to halve.
